# In ChEMBL document CHEMBL1255567, “Design, synthesis, and structure-activity relationships of novel bicyclic azole-amines as negative allosteric modulators of metabotropic glutamate receptor 5” (J Med Chem, 2010):
# The source made the active and inactive calls. No cut-off for these calls is given here.
# Experiments:
# [1] = target: T1, Metabotropic glutamate receptor 5 (Homo sapiens, UniProt P41594); test: Modulation of human recombinant mGluR5 expressed in CHO cells assessed as inhibition of glutamate-induced response at 10 uM; format: cell-based
# Target sequence in this assay (P41594 21-1212 limits assumed): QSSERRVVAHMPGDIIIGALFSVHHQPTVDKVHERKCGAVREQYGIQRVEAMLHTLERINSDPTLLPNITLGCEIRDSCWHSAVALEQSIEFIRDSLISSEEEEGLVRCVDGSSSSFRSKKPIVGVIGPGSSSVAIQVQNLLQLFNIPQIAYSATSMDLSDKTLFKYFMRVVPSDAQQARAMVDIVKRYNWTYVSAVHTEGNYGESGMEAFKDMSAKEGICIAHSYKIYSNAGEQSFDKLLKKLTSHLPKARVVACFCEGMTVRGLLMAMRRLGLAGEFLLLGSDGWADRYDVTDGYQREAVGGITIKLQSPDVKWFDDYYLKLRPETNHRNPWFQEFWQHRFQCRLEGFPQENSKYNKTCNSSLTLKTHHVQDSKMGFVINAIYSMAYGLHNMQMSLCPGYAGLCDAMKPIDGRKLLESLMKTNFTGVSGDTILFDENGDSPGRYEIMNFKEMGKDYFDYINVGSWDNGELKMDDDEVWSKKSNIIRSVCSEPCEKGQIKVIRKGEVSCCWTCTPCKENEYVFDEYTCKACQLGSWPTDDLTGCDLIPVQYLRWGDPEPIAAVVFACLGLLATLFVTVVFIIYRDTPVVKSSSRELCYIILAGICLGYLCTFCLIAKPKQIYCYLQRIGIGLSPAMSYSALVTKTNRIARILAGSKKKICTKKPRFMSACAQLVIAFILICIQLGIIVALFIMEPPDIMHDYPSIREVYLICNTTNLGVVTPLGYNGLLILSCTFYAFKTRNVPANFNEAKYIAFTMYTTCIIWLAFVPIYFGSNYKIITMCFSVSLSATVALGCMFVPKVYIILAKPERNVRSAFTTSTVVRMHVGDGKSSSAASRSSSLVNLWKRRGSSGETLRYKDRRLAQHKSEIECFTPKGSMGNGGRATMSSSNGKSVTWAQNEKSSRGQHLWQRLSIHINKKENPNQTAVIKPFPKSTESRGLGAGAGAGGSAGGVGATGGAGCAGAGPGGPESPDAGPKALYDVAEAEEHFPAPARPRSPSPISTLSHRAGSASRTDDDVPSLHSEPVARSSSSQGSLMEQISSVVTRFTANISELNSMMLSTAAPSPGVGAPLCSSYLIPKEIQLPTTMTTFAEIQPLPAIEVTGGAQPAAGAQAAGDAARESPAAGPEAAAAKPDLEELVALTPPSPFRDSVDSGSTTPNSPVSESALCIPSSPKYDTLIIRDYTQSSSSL
# [2] = target: T1, Metabotropic glutamate receptor 5; test: Modulation of human recombinant mGluR5 expressed in CHO cells assessed as inhibition of glutamate-induced response; format: cell-based
# In short: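 Aequorin cell line with doxycycline-inducible human mGluR5, induced 18 h (600 ng/mL). Cells loaded with coelenterazine-h ≥4 h at room temperature, preincubated with compound ≥3 min, then challenged with glutamate at EC80. Luminescence read on FDSS 6000, normalized to digitonin or 20 μM ATP wells. IC50 from sigmoidal fit; mean of two determinations.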
# Target sequence in this assay (P41594 whole entry): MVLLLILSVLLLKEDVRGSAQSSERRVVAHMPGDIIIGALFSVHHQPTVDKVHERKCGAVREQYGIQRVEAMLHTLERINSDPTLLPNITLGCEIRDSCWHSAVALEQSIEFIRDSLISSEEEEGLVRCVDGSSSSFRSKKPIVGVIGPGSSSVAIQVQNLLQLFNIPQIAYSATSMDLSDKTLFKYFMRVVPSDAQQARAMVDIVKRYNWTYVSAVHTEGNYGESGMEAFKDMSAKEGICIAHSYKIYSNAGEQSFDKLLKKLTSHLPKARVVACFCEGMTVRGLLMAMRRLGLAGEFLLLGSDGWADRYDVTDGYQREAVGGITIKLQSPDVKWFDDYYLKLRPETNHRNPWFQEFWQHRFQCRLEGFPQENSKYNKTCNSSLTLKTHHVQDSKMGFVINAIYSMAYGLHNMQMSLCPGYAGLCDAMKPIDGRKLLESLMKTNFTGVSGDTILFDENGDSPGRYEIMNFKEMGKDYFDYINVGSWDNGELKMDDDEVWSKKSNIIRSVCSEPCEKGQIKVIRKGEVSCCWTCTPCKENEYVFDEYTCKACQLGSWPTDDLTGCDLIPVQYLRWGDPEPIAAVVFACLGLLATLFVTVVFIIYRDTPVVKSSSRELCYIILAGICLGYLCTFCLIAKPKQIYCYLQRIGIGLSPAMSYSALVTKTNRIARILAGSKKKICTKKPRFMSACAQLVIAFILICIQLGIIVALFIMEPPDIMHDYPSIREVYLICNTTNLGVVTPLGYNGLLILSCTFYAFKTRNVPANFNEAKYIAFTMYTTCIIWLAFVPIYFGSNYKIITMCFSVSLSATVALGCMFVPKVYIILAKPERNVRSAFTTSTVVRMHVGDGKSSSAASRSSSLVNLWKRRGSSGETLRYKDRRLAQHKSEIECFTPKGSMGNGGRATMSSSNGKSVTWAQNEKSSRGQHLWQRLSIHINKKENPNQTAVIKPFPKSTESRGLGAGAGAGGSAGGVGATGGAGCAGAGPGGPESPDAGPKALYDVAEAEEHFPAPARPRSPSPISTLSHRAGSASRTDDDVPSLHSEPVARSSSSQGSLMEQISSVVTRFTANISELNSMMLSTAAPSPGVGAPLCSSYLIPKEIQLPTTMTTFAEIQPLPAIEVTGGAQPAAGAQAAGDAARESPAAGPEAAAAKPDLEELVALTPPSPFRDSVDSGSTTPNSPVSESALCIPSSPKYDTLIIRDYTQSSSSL
# [3] = target: Metabotropic glutamate receptor 5 (Rattus norvegicus, UniProt P31424); test: Displacement of [3H]-MPEP from mGluR5 in rat cortical membranes; format: cell membranes, Membrane
# Chain of Metabotropic glutamate receptor 5 (Rattus norvegicus, UniProt P31424) (P31424 whole entry): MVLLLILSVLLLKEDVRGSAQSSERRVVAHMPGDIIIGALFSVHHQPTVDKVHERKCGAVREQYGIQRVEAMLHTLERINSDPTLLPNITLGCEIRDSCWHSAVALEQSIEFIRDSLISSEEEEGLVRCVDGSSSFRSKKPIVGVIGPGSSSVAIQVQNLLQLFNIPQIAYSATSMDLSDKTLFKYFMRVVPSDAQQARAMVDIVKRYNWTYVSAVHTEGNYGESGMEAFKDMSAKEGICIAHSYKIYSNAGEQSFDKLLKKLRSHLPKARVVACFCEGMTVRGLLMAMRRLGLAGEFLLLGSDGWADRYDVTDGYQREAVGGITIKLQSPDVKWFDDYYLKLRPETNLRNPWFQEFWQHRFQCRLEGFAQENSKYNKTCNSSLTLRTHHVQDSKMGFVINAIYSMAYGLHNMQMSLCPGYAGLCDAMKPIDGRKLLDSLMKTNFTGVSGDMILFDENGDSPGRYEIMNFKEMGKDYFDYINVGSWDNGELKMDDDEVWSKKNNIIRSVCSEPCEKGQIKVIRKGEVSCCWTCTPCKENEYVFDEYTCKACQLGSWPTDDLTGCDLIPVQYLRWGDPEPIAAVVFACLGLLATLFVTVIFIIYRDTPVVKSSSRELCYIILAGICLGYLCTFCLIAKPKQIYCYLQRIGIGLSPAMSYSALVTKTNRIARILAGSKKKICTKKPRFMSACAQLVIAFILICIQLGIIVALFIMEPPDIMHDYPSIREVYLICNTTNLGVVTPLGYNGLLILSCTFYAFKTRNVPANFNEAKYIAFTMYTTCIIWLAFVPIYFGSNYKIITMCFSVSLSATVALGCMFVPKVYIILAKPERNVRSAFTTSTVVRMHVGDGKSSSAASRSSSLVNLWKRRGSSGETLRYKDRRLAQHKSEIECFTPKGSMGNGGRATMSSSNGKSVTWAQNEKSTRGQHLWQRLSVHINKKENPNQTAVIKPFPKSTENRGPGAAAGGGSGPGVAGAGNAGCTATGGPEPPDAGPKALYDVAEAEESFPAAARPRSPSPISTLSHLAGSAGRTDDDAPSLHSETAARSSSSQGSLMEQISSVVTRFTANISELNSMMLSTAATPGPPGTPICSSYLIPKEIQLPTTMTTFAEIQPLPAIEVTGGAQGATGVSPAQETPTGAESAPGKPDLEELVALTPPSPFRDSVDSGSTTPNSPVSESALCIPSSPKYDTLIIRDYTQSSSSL
# In short: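 Competition binding against [3H]-MPEP on rat cortical membranes, run in duplicate. Nonspecific binding defined with a 200-fold excess of reference modulator. Incubated 120 min at 4 °C in 0.1 mL, filtered on PEI-presoaked GF-C filters, washed with cold 50 mM Tris-HCl pH 7.4, scintillation counted. Ki reported as mean of two determinations; MPEP used as control.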
# [4] = test system: Rattus norvegicus; test: Ex vivo receptor occupancy of mGluR5 receptor in Sprague-Dawley rat brain at 3 mg/kg, ip after 60 mins; format: functional; details: route intraperitoneal
# In short: (§1)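 Male Sprague-Dawley rats (n = 4) dosed 3 mg/kg ip in 45% HPβCD. At set times postdose, iv tail-vein 3H-mPEPy tracer; decapitated 2 min later. Striatum and cerebellum sections imaged 12 h on β-imager. %RO derived from striatum:cerebellum signal ratio relative to vehicle animals; mean ± SEM.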
# [5] = test system: Plasma; test: Drug level in Sprague-Dawley rat plasma at 3 mg/kg, ip; format: ADME, organism-based; design: dose 3 mg/kg, route intraperitoneal; details: in vivo
# In short: (§2)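 Male Sprague-Dawley rats (200-250 g, n = 4) given 3 mg/kg ip in 45% HPβCD. Trunk blood and brain taken at sacrifice. Brain homogenized at 40 mg/mL in 95:5 water:acetonitrile with 0.1% formic acid. Plasma or homogenate precipitated with acetonitrile, dried, reconstituted and measured by LC/MS/MS.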
# [6] = test system: Rattus norvegicus; test: Ex vivo receptor occupancy of mGluR5 receptor in ip dosed Sprague-Dawley rat brain after 60 mins; format: functional; details: 1 h
# In short: (§3)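 Male Sprague-Dawley rats (200-250 g, n = 4) dosed ip or po at 0.3, 1, 3, 10, 30 mg/kg in 45% HPβCD. After 60 min, iv 3H-mPEPy tracer; killed 2 min later. Striatal versus cerebellar radioactivity on β-imager gives %RO against vehicle. Dose-occupancy curves fitted.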
# [7] = AUC (0 to t) in Sprague-Dawley rat at 2 mg/kg, iv; format: ADME, organism-based; design: dose 2 mg/kg, route intravenous; details: plasma
# In short: (§4)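 Male Sprague-Dawley rats, 3 per cohort; 2 mg/kg iv or 2 and 10 mg/kg oral gavage. Vehicle 40% hydroxypropyl-βCD:50 mM potassium phosphate pH 6.0 (50:50), 0.5 mg/mL nominal, filtered. Jugular-cannula blood predose and 5 min to 24 h. K2-EDTA plasma, methanol precipitation with internal standard, LC/MS/MS (LLOQ 2.5 ng/mL). Noncompartmental analysis.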
# [8] = (§5) Half life in Sprague-Dawley rat at 2 mg/kg, iv; format: ADME, organism-based; design: dose 2 mg/kg, route intravenous; details: Sprague-Dawley, in vivo; in short: as §4
# [9] = test system: Rattus norvegicus; test: as §5; format: ADME, organism-based; design: dose 2 mg/kg, route intravenous; details: in vivo; in short: as §4
# [10] = Volume of distribution in Sprague-Dawley rat at 2 mg/kg, iv; format: ADME, organism-based; design: dose 2 mg/kg, route intravenous; details: in vivo; in short: as §4
# [11] = Clearance in Sprague-Dawley rat at 2 mg/kg, iv; format: ADME, organism-based; design: dose 2 mg/kg, route intravenous; details: in vivo; in short: as §4
# [12] = Cmax in Sprague-Dawley rat at 2 mg/kg, iv; format: ADME, organism-based; design: dose 2 mg/kg, route intravenous; details: in vivo; in short: as §4
# [13] = AUC (0 to t) in Sprague-Dawley rat at 2 mg/kg, po; format: ADME, organism-based; design: dose 2 mg/kg, route oral; details: plasma; in short: as §4
# [14] = Half life in Sprague-Dawley rat at 2 mg/kg, po; format: ADME, organism-based; design: dose 2 mg/kg, route oral; details: in vivo; in short: as §4
# [15] = Cmax in Sprague-Dawley rat at 2 mg/kg, po; format: ADME, organism-based; design: dose 2 mg/kg, route oral; details: in vivo; in short: as §4
# [16] = Oral bioavailability in Sprague-Dawley rat at 2 mg/kg; format: ADME, organism-based; details: in vivo; in short: as §4
# [17] = AUC (0 to t) in Sprague-Dawley rat at 10 mg/kg, po; format: ADME, organism-based; design: dose 10 mg/kg, route oral; details: plasma; in short: as §4
# [18] = Half life in Sprague-Dawley rat at 10 mg/kg, po; format: ADME, organism-based; design: dose 10 mg/kg, route oral; details: in vivo; in short: as §4
# [19] = Cmax in Sprague-Dawley rat at 10 mg/kg, po; format: ADME, organism-based; design: dose 10 mg/kg, route oral; details: in vivo; in short: as §4
# [20] = Oral bioavailability in Sprague-Dawley rat at 10 mg/kg; format: ADME, organism-based; details: in vivo; in short: as §4
# [21] = AUC (0 to t) in rhesus monkey at 1 mg/kg, iv; format: ADME, organism-based, Macaca mulatta; design: dose 1 mg/kg, route intravenous; details: plasma
# In short: (§6)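 Male Rhesus monkeys, 3 per cohort; 1 mg/kg iv or oral gavage. Vehicle 40% hydroxypropyl-βCD:50 mM potassium phosphate pH 6.0 (50:50), 0.5 mg/mL nominal, filtered. Femoral vein blood predose and 5 min to 24 h. K3EDTA plasma, protein precipitation with internal standard, LC/MS/MS (LLOQ 2.5 ng/mL). Noncompartmental PK parameters.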
# [22] = Half life in rhesus monkey at 1 mg/kg, iv; format: ADME, organism-based, Macaca mulatta; design: dose 1 mg/kg, route intravenous; details: in vivo; in short: as §6
# [23] = Volume of distribution in rhesus monkey at 1 mg/kg, iv; format: ADME, organism-based, Macaca mulatta; design: dose 1 mg/kg, route intravenous; details: in vivo; in short: as §6
# [24] = Clearance in rhesus monkey at 1 mg/kg, iv; format: ADME, organism-based, Macaca mulatta; design: dose 1 mg/kg, route intravenous; details: in vivo; in short: as §6
# [25] = test system: Rhesus monkey; test: Cmax in rhesus monkey at 1 mg/kg, iv; format: ADME, organism-based, Macaca mulatta; design: dose 1 mg/kg, route intravenous; details: in vivo; in short: as §6
# [26] = AUC (0 to t) in rhesus monkey at 1 mg/kg, po; format: ADME, organism-based, Macaca mulatta; design: dose 1 mg/kg, route oral; details: plasma; in short: as §6
# [27] = Half life in rhesus monkey at 1 mg/kg, po; format: ADME, organism-based, Macaca mulatta; design: dose 1 mg/kg, route oral; details: in vivo; in short: as §6
# [28] = Cmax in rhesus monkey at 1 mg/kg, po; format: ADME, organism-based, Macaca mulatta; design: dose 1 mg/kg, route oral; details: in vivo; in short: as §6
# [29] = Oral bioavailability in rhesus monkey at 1 mg/kg; format: ADME, organism-based, Macaca mulatta; details: in vivo; in short: as §6
# [30] = test system: Rattus norvegicus; test: Ex vivo receptor occupancy of mGluR5 receptor in Sprague-Dawley rat brain at 3 mg/kg, ip after 30 mins; format: functional; details: route intraperitoneal; in short: as §1
# [31] = test system: Rattus norvegicus; test: Ex vivo receptor occupancy of mGluR5 receptor in Sprague-Dawley rat brain at 3 mg/kg, ip after 2 hrs; format: functional; details: route intraperitoneal; in short: as §1
# [32] = test system: Rattus norvegicus; test: Ex vivo receptor occupancy of mGluR5 receptor in Sprague-Dawley rat brain at 3 mg/kg, ip after 24 hrs; format: functional, organism-based; design: dose 3 mg/kg; in short: as §1
# [33] = target: Kappa-type opioid receptor (Homo sapiens) (UniProt P41145); test: Inhibition of kappa opioid receptor at 10 uM
# Chain of Kappa-type opioid receptor (Homo sapiens) (P41145 whole entry): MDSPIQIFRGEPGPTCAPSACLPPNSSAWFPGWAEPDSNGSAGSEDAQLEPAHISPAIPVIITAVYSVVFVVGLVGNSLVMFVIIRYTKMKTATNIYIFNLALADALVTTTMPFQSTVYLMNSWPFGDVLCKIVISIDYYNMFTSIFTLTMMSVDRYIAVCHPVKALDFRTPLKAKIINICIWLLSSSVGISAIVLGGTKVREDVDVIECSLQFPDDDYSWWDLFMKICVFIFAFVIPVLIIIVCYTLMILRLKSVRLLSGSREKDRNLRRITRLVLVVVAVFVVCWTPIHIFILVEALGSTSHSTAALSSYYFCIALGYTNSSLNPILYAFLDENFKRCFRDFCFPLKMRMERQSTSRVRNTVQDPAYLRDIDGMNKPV
# [34] = test system: Brain; test: Drug level in Sprague-Dawley rat brain at 3 mg/kg, ip; format: ADME, organism-based; design: dose 3 mg/kg, route intraperitoneal; details: in vivo, read-out: Drug uptake; in short: as §2
# [35] = test system: Rattus norvegicus; test: Ex vivo receptor occupancy of mGluR5 receptor in po dosed Sprague-Dawley rat brain after 60 mins; format: functional; details: 1 h; in short: as §3
smiles,measurement,setting,value
c1ccc(-c2nc3c(o2)CCN(C2CCCCC2)C3)nc1,inhibition,[1],0%
c1ccc(-c2nc3c(o2)CCN(C2CCNCC2)C3)nc1,inhibition,[1],0%
N#Cc1cc(F)cc(N2CCc3nc(-c4ccccn4)sc3C2)c1,inhibition,[1],52%
c1ccc(N2CCc3oc(-c4ccccn4)nc3C2)cc1,IC50,[2],330 nM
CC(C)c1nc2c(o1)CN(c1cccc(C#N)c1)CC2,inhibition,[1],6%
N#Cc1cccnc1N1CCc2nc(-c3ccccc3)oc2C1,inhibition,[1],79%
N#Cc1cc(F)cc(N2CCCc3oc(-c4ccccn4)nc3C2)c1,Ki,[3],17 nM
same,IC50,[2],16 nM
same,Activity,[4],82%
same,concentration,[5],1430 nM
same,ED50,[6],0.9 mg/kg
same,AUC(0-t),[7],2.26 µM·h
same,half-life,[8],37.2 min
same,Drug uptake,[9],1096 nM
same,Vd,[10],2.38 L/kg
same,clearance,[11],46.5 mL/min/kg
same,Cmax,[12],5250 nM
same,AUC(0-t),[13],0.7 µM·h
same,half-life,[14],46.2 min
same,Cmax,[15],620 nM
same,bioavailability,[16],31%
same,AUC(0-t),[17],3.36 µM·h
same,half-life,[18],54.6 min
same,Cmax,[19],2730 nM
same,bioavailability,[20],30%
same,AUC(0-t),[21],3.06 µM·h
same,half-life,[22],40.2 min
same,Vd,[23],0.95 L/kg
same,clearance,[24],16.3 mL/min/kg
same,Cmax,[25],5080 nM
same,AUC(0-t),[26],0.28 µM·h
same,half-life,[27],37.8 min
same,Cmax,[28],210 nM
same,bioavailability,[29],10%
same,Activity,[30],85%
same,Activity,[31],55%
same,Activity,[32],inactive
same,inhibition,[33],77%
N#Cc1cccc(N2CCc3nc(C4CCCCN4)oc3C2)c1 (racemic),inhibition,[1],79%
N#Cc1cc(F)cc(N2CCc3nc(-c4ccccn4)[nH]c3C2)c1,inhibition,[1],34%
N#Cc1cc(F)cc(N2CCc3oc(-c4ccccn4)nc3C2)c1,Ki,[3],17 nM
same,IC50,[2],28 nM
same,concentration,[34],1290 nM
same,Activity,[4],45%
same,ED50,[35],> 30 mg/kg
N#Cc1cccc(N2CCc3oc(-c4ccncc4)nc3C2)c1,inhibition,[1],30%
N#Cc1cccnc1N1CCc2oc(-c3ccccn3)nc2C1,IC50,[2],110 nM
N#Cc1cccc(C(=O)N2CCc3nc(-c4ccccn4)oc3C2)c1,IC50,[2],2600 nM
COC(=O)N1CCc2oc(-c3ccccn3)nc2C1,inhibition,[1],11%
N#Cc1cccc(N2CCc3nc(-c4cccnc4)oc3C2)c1,inhibition,[1],14%
N#Cc1cccnc1N1CCc2nc(-c3ccccn3)oc2C1,IC50,[2],640 nM
N#Cc1cccnc1N1CCc2oc(-c3ccccc3)nc2C1,IC50,[2],1200 nM
N#Cc1cccc(N2CC3N=C(c4ccccn4)OC3C2)c1 (stereo not drawn),IC50,[2],219 nM
N#Cc1cc(F)cc(N2CCn3nc(-c4ccccn4)nc3C2)c1,IC50,[2],346 nM
N#Cc1cccc(N2CCc3oc(-c4ccccn4)nc3C2)c1,IC50,[2],60 nM
N#Cc1cccc(N2CCc3nc(-c4ccccn4)oc3C2)c1,IC50,[2],290 nM
N#Cc1cc(F)cc(N2CCn3cc(-c4ccccn4)nc3C2)c1,IC50,[2],153 nM
N#Cc1cccc(S(=O)(=O)N2CCc3nc(-c4ccccn4)oc3C2)c1,inhibition,[1],14%
CC(C)N1CCc2oc(-c3ccccn3)nc2C1,inhibition,[1],0%
N#Cc1cccc(CN2CCc3nc(-c4ccccn4)oc3C2)c1,inhibition,[1],55%
Cc1nc2c(o1)CCN(c1ncccc1C#N)C2,inhibition,[1],7%
N#Cc1cccc(N2CCc3nc(C4CCCCC4)oc3C2)c1,inhibition,[1],79%
N#Cc1cc(F)cc(N2CCc3nc(-c4ccccn4)oc3C2)c1,IC50,[2],54 nM
